Experimental data taken from PubChem BioAssay.
Active and inactive are the calls of the source.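 The calls were made as follows, unless noted: active = viability at or under a set limit in both replicates, limit being median viability minus 3 SD (cut at about 48% in these data, passing the limit was not always enough); inconclusive = at or under the limit in just one replicate; inactive = at or above the limit in both replicates.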

Assays:
[1] = HUVEC growth inhibition – cell-based, human, primary screen (AID 575;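 active = viability at or below 30% in both replicate assays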;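 also: 100% = median of untreated cell wells with 0.1% DMSO on each plate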); settings: HUVEC proliferation, CellTiter-Glo luminescence, 72 h; at 10 µM; stronger effect = lower value
How it was run: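 Material: primary human umbilical vein endothelial cells / Schedule: 72 h exposure, 37 °C, 5% CO2, 30 min RT equilibration / Signal: ATP-based CellTiter-Glo luminescent read / Read-out basis: percent of median DMSO-control luminescence / Control set: 32 DMSO-only cell-control wells (high), 32 MePR drug-control wells (low) per plate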

[2] = H69AR cell proliferation blockers – human, duplicate replicates, primary screen (AID 580); settings: H69AR lung tumor cells viability, ATP luminescence, 72 h; at 10 µM; stronger effect = lower value;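 also: 100% = mean luminescence of untreated wells and 0% = no signal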
[3] = MRP1 drug-resistance reversers in H69AR cells – cell-based, doxorubicin co-treatment, pilot screen (AID 601;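 active = viability loss from added drug above about 55%, and viability with drug at most 40%, in both replicates, limit read from the data, passing the limit was not always enough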); settings: CellTiter-Glo, 72 h, at 10 µM; for differential viability (reversal): stronger effect = higher value
[4] = yeast transport mutant growth inhibition pilot in 384-well plates, post-Golgi transport modulator project (AID 636; in the data active = inhibition above about 31%); settings: absorbance 615 nm, about 18 h, stronger effect = higher value
[5] = growth suppression of yeast trafficking mutant, preliminary HTS, modulators of trafficking downstream of Golgi apparatus project, 1536-format plate, OD 615 nm (AID 637; in the data active = inhibition above about 30%); settings: yeast transport mutant growth, absorbance 615 nm, 18 h; stronger effect = higher value
[6] = H69AR cells + 2 uM doxorubicin, measured here: viability with 2 uM doxorubicin, stronger effect = lower value
[7] = H69AR cells, compound alone cytotoxicity

SMILES | viability [1] | viability [2] | differential viability (reversal) ([3]; H69AR cells + 2 uM doxorubicin) | viability [3, 6] [%] | viability [3, 7] [%] | inhibition [4] | inhibition [5]
Cc1ccc(NC(=O)c2ccco2)c(NC(=O)c2cccs2)c1 | 92% (inactive) | 88.8% (inactive) | -1.08% (inactive) | 89.9 | 88.8 | -3.73% (inactive) | 8.57% (inactive)
Cc1onc(-c2ccccc2)c1C(=O)N1CCCSC1=Nc1ccccc1 | 76.9% (inactive) | 92.5% (inactive) | 5.92% (inactive) | 86.6 | 92.5 | -4.55% (inactive) | 0.63% (inactive)
CC(=O)c1c(C)[nH]c(C(=O)NC2=NCCS2)c1C | 80.9% (inactive) | 99.8% (inactive) | 23.3% (inactive) | 76.5 | 99.8 | -3.51% (inactive) | -5.4% (inactive)
CN(CCCC(=O)Nc1ccncc1)S(=O)(=O)c1ccc(Cl)cc1 | 56.2% (inactive) | 89% (inactive) | -14.6% (inactive) | 104 | 89 | 0.65% (inactive) | -5.87% (inactive)
CCSc1nc(-c2ccc(OC)cc2)ccc1C#N | 65.8% (inactive) | 66.5% (inactive) | -19.8% (inactive) | 86.3 | 66.5 | -1.69% (inactive) | -1.27% (inactive)
O=C(CN1C(=O)CC(c2ccccc2)=Nc2ccccc21)NCc1ccco1 | 99.2% (inactive) | 92.3% (inactive) | 12.9% (inactive) | 79.4 | 92.3 | -1.82% (inactive) | 13.5% (inactive)
COC(=O)c1ccccc1NC(=O)N1CCCC1 | 108% (inactive) | 103% (inactive) | 13.2% (inactive) | 90.1 | 103 | -3.2% (inactive) | -5.56% (inactive)
CC(C)(C)OC(=O)N1CCN(c2ccc(NC(=O)c3cc4ccccc4oc3=O)cc2)CC1 | 103% (inactive) | 93% (inactive) | 8.14% (inactive) | 84.8 | 93 | -5.45% (inactive) | 1.59% (inactive)
CNCCC(Oc1ccc(C(F)(F)F)cc1)c1ccccc1 (stereo not given) | 54.1% (inactive) | 58.5% (inactive) | -6.63% (inactive) | 65.2 | 58.5 | 2.47% (inactive) | -3% (inactive)
CC(=O)NC(Cc1ccc(C)cc1)C(=O)NC1CCN(C(=O)c2cnccn2)CC1 (stereo not given) | 110% (inactive) | 93.3% (inactive) | 2.21% (inactive) | 91.1 | 93.3 | -2.93% (inactive) | 2.22% (inactive)
C=C(C)COc1ccc(-c2n[nH]c(C)c2-c2ccccc2)c(O)c1 | 2.96% (active) | 21.1% (active) | 7.88% (inactive) | 13.2 | 21.1 | -1.69% (inactive) | 9% (inactive)
O=C1CC(C(=O)Nc2ccc(Br)cc2)C2(CCCC2)O1 (stereo not given) | 109% (inactive) | 101% (inactive) | 8.19% (inactive) | 93.1 | 101 | -4% (inactive) | -1.75% (inactive)
CCCN(CCO)Cc1cccc(Br)c1 | 101% (inactive) | 99.1% (inactive) | 5.32% (inactive) | 93.8 | 99.1 | -6.05% (inactive) | 3.65% (inactive)
CC1(C)NC(=O)N(CCCOc2ccc(Br)cc2Cl)C1=O | 86% (inactive) | 89.7% (inactive) | 15.5% (inactive) | 74.3 | 89.7 | -3.82% (inactive) | 4.29% (inactive)
N#Cc1cnc(SCC(=O)c2ccccc2)nc1N | 95.5% (inactive) | 93.1% (inactive) | 16.2% (inactive) | 76.9 | 93.1 | -6.93% (inactive) | 7.3% (inactive)
Cc1cccnc1NC(=O)CCCN1C(=O)c2ccccc2C1=O | 114% (inactive) | 94.7% (inactive) | 4.67% (inactive) | 90 | 94.7 | -6.13% (inactive) | 3.97% (inactive)
O=C(NCC1CCCO1)c1cccc(N2CCCC2=O)c1 (stereo not given) | 90% (inactive) | 90.2% (inactive) | -0.795% (inactive) | 91 | 90.2 | -5.47% (inactive) | 1.9% (inactive)
Cc1cc(NC(=O)c2ccc3nc(-c4ccccc4)c(-c4ccccc4)nc3c2)no1 | 23.6% (active) | 13.4% (active) | -1.37% (inactive) | 14.8 | 13.4 | -1.05% (inactive) | 0.79% (inactive)
Cc1ccnc(NC(=O)Nc2ccc(F)cc2)c1 | 99.9% (inactive) | 104% (inactive) | 12.9% (inactive) | 91.2 | 104 | -2.08% (inactive) | -8.41% (inactive)
O=C(NCc1ccco1)C1Cc2ccccc2CN1S(=O)(=O)c1ccccc1F (stereo not given) | 57.5% (inactive) | 25.3% (active) | -9.23% (inactive) | 34.6 | 25.3 | -1.95% (inactive) | 1.27% (inactive)

SMILES | viability [1] | viability [2] | differential viability (reversal) ([3]; H69AR cells + 2 uM doxorubicin) | viability [3, 6] [%] | viability [3, 7] [%] | inhibition [4] | inhibition [5]
COc1cc2c(cc1OC)CN(Cc1nc3ccsc3c(=O)[nH]1)CC2 | 99.5% (inactive) | 92.2% (inactive) | 7.59% (inactive) | 84.6 | 92.2 | -2.73% (inactive) | 3.17% (inactive)
Cc1cc(C)n(CCCNC(=O)c2ccc(S(=O)(=O)NCc3ccco3)cc2)n1 | 97.6% (inactive) | 94.2% (inactive) | 7.31% (inactive) | 86.9 | 94.2 | -3.77% (inactive) | 3.17% (inactive)
Nc1nc(SCc2nc3scc(-c4cccs4)c3c(=O)[nH]2)n[nH]1 | 77.5% (inactive) | 93.4% (inactive) | -3.9% (inactive) | 97.3 | 93.4 | -2.67% (inactive) | 0.32% (inactive)
COC(=O)CSC1=C(C#N)C(c2ccccc2)CC(=O)N1 (stereo not given) | 71.7% (inactive) | 23.4% (active) | -48.4% (inactive) | 71.7 | 23.4 | -6% (inactive) | 6.19% (inactive)
COc1cccc(Oc2ccc(N)cc2)c1 | 74.9% (inactive) | 74.8% (inactive) | -6.83% (inactive) | 81.7 | 74.8 | 0% (inactive) | -3.33% (inactive)
COCCn1nnnc1C(C(C)C)N(Cc1cccnc1)Cc1ccccc1Cl (stereo not given) | 96.4% (inactive) | 83.8% (inactive) | 34.7% (inactive) | 49 | 83.8 | -2.34% (inactive) | 2.06% (inactive)
COc1nc(OC)nc(N2CCC(NC(=O)C(Cc3ccc(C(C)C)cc3)NC(C)=O)CC2)n1 (stereo not given) | 110% (inactive) | 64.4% (inactive) | -3.67% (inactive) | 68 | 64.4 | -7.5% (inactive) | 1.59% (inactive)
CC(C)c1ccc(-c2nc(N3CCOCC3)[nH]c(=O)c2C#N)cc1 | 79.3% (inactive) | 98% (inactive) | 1.58% (inactive) | 96.4 | 98 | -6.4% (inactive) | 3.33% (inactive)
Cn1c(=O)c(NC(=O)c2ccccc2)c2n(c1=S)CCCCC2 | 104% (inactive) | 90.8% (inactive) | -6.87% (inactive) | 97.6 | 90.8 | -2.99% (inactive) | 3.65% (inactive)
COc1nc2ccc(C)cc2cc1-c1noc(-c2cccnc2)n1 | 103% (inactive) | 104% (inactive) | 11.8% (inactive) | 91.9 | 104 | -2.37% (inactive) | -2.54% (inactive)
CCOc1ccccc1N1C(=O)CC(Sc2ncccc2C(=O)O)C1=O (stereo not given) | 97% (inactive) | 99.9% (inactive) | 12.7% (inactive) | 87.2 | 99.9 | -3.29% (inactive) | 1.59% (inactive)
O=P1(O)C=C(c2ccccc2)NC(c2ccccc2)=C1 | 108% (inactive) | 91.7% (inactive) | -4.4% (inactive) | 96.1 | 91.7 | -4.93% (inactive) | 0.48% (inactive)
CC(Sc1nnc(-c2cc3ccccc3o2)n1-c1ccccc1)C(=O)O (stereo not given) | 90.9% (inactive) | 95.1% (inactive) | 1.61% (inactive) | 93.5 | 95.1 | -5.84% (inactive) | 2.38% (inactive)
O=C(NC1CCCCC1)C1CCCN1C(=O)NCc1ccccc1 (stereo not given) | 101% (inactive) | 102% (inactive) | -1.87% (inactive) | 104 | 102 | -4.93% (inactive) | -3.17% (inactive)
CCOC(=O)Cc1csc(NC(=O)CSc2nnc(C)n2C)n1 | 108% (inactive) | 95.2% (inactive) | 5.79% (inactive) | 89.4 | 95.2 | 6.27% (inactive) | -5.4% (inactive)
O=C(NC1(C(F)(F)F)NC(=O)N(Cc2ccco2)C1=O)c1cccnc1 (stereo not given) | 109% (inactive) | 97.2% (inactive) | 2.34% (inactive) | 94.8 | 97.2 | -7.89% (inactive) | 1.11% (inactive)
CCC(C)c1ccc(NC(=O)C2CC2)cc1 (stereo not given) | 88.6% (inactive) | 90.3% (inactive) | 9.41% (inactive) | 80.9 | 90.3 | -1.82% (inactive) | 2.06% (inactive)
O=C(Nc1cc(C(F)(F)F)ccc1Cl)c1cc(C2CC2)on1 | 96.4% (inactive) | 91% (inactive) | 3.55% (inactive) | 87.4 | 91 | -3.82% (inactive) | 0.63% (inactive)
COc1cccc(Nc2nc(=O)[nH]nc2C)c1 | 75.7% (inactive) | 87.3% (inactive) | 10.9% (inactive) | 76.4 | 87.3 | -2.08% (inactive) | 8.57% (inactive)
COc1cc(NC(=O)c2cc(-n3cnnc3)ccc2Cl)cc(OC)c1 | 93.6% (inactive) | 104% (inactive) | 19.9% (inactive) | 83.7 | 104 | 0% (inactive) | -1.11% (inactive)
